HSF-1 act: increases HSF-1 driven luciferase reporter signal; 300,000 compounds, 1.7% hits; NIH3T3-HGL HSF-1 luciferase reporter, MG132, 8 h; 100% = twice DMSO control signal; activation, % at 9 µM; AID 504408;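 active means mean replicate activation of at least 50% with a set share of replicates each reaching 50%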;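 further: 0% = median of the neutral control wells and 100% = twice that signal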
T cruzi repl: T. cruzi replication inhibition; inhibition, % (concentration not given with the values); 300,000 compounds, 1.4% hits; T. cruzi beta-gal in NIH3T3, luminescence, 90 h; AID 1885;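 active means mean inhibition across valid replicates above about 55%, limit read from the data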;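 further: signal also drops with host cell toxicity which is not excluded here; 0% = plate median of DMSO wells and 100% = zero luminescence signal; higher percent means less beta-gal luminescence so fewer parasites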
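Assay system: NIH/3T3 fibroblasts plus reporter T. cruzi. Amount: NIH/3T3 cells, 5,000 per well. Buffer or medium: DMEM, 2% fetal bovine serum. Doses: compound pinned at 50 nL/well, DMSO. Schedule: ≥90 h infection period, 3 h prior cell attachment. Signal: luminescent β-galactosidase signal after 60 min lysis. Read-out: parasite load inhibition, %.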
GPR7 antagonist: antagonists of human GPR7 (neuropeptides B/W receptor 1) | P48145 | AID 1861 | GPR7-expressing cells, fluorescence antagonist assay | 290,000 compounds, 1.1% hits | inhibition, % at 4.4 µM; in the data active means inhibition above about 16%, passing the limit was not always enough;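 further: cells stimulated with the agonist NPW; 0% = agonist with vehicle and 100% = vehicle without agonist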
Target sequence (P48145 whole entry, looked up): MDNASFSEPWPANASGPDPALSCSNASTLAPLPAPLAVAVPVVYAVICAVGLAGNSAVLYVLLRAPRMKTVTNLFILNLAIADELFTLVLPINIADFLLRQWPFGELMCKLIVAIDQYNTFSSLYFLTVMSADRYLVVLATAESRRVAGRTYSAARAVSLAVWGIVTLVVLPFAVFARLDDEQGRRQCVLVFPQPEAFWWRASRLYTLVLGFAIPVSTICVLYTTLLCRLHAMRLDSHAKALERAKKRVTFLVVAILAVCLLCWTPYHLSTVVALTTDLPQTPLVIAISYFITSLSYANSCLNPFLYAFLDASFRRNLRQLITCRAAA
Jurkat NFkB inh: lowers PMA/ionomycin-induced NF-kB signal in Jurkat cells | PMA/ionomycin-induced NF-kB luciferase reporter, luminescence | inhibition, % at 4 µM | 330,000 compounds, 0.53% hits; in the data active means inhibition above about 50%
HSF1 inh: HSF1 inhibition | activity change, negative = inhibition, % at 7.5 µM (by protocol) | 300,000 compounds, 0.77% hits | NIH3T3-HGL HSE-luciferase, MG132-induced, luminescence 8 h; hits give low values;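 active means more than half of replicate wells show activity change below -50%, luminescence cut by over half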;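 further: luciferase reports HSF-1 transcriptional activity via heat shock element; 0% = median of DMSO wells and -100% = zero luminescence signal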
697 NFkB inh: inhibitors of the PMA/ionomycin-induced NF-kB reporter in 697 B cells. inhibition, % at 4 µM. 330,000 compounds, 0.33% hits. 697 B-cell NF-kB luciferase reporter, 16 h; in the data active means inhibition above about 35%
697 NFkB conf: inhibitors of the PMA/ionomycin-induced NF-kB reporter in 697 B cells, retest; AID 449746; 697 B-cell NF-kB luciferase, 16 h; 2,000 compounds, 35% hits; shares compounds with 697 NFkB inh; inhibition, % at 4 µM; in the data active means inhibition mostly above about 28%, no sharp cut-off; inactive means mostly below about 22%
The depositor's hits bear a star; i = inactive; ? = inconclusive; . = no result shown. Hits are enriched below; roughly 4.8% of the tested compounds scored in any of these assays.

SMILES | HSF-1 act | T cruzi repl | GPR7 antagonist | Jurkat NFkB inh | HSF1 inh | 697 NFkB inh | 697 NFkB conf
COc1cc(OC)cc(-c2c(-c3cccs3)c3cc(-c4cnc(OC)nc4)ccc3n2C)c1 | . | . | . | -11.6 | . | -11.4 | .
Cc1cc(S(=O)(=O)N2CCOCC2)ccc1OCC(=O)NCCCn1ccnc1 | 1.0 | -5.5 | 6.5 | -0.2 | -4.6 | -8.6 | .
c1cncc(-c2nc(N3CCOCC3)c3c4c(sc3n2)CCC4)c1 | -6.7 | 14.6 | 17.4 | 2.0 | -3.1 | -45.7 | .
O=c1cc(-c2ccc(O)c(O)c2)oc2ccc3ccccc3c12 | . | . | . | -67.0 | . | i | -365.6
O=C(CCl)Nc1ccccc1Sc1ccccc1 | 26.0 | -11.4 | 3.5 | 17.3 | 3.2 | 41.0* | 34.1*
O=C(NCCCN1CCOCC1)c1cc(-c2ccc(Br)cc2)on1 | -21.9 | 1.1 | -8.1 | 2.8 | -18.5 | 63.1* | 38.3*
C/C(=N\NC(=S)NC(C)C)c1ccccc1 | -42.3 | -2.4 | -10.0 | -3.0 | -24.4 | 10.1 | .
O=C(N/N=C/c1cccc(OCc2ccccc2)c1)c1cccs1 | 44.2 | 8.4 | -3.5 | -21.6 | 10.1 | -32.1 | .
CCc1nc(SCC(=O)N2c3ccccc3CC2C)c2c(C)c(C)sc2n1 (stereo not given) | 21.5 | 28.1 | -6.9 | -56.0 | 6.8 | i | i
CCOC(=O)c1c(NC(=O)CNCCO)sc(C)c1C | -8.2 | 4.4 | -8.3 | 1.9 | 2.1 | 14.9 | .
COCCNC(=O)CSCc1nc(-c2ccc(SC)cc2)oc1C | -13.4 | 2.9 | -1.3 | 3.3 | -14.9 | 83.7* | 72.4*
CCOc1ccc(-c2nc(CSCC(=O)NC3CC3)c(C)o2)cc1 | -85.3 | 16.0 | -2.4 | -0.5 | -84.5* | 98.6* | 79.2*
O=C(CCCCCCC(=O)Nc1ccccc1)NO | -51.5 | -11.5 | . | 23.7 | ? | i | -336.0
Cn1nnnc1Sc1ncnc2scc(Br)c12 | . | . | . | -1.0 | . | 36.9* | 60.0*
CC(C)(C)CN1C(N)=NC[C@@H]1Cc1ccc(O)cc1 | 2.8 | -11.0 | . | 2.2 | 1.5 | 43.7* | 15.2
Fc1cccc(C2NN=C(c3ccccc3)S2)c1 (stereo not given) | 60.6* | -7.3 | 6.2 | -140.3 | 24.9 | -299.5 | -217.9
CCN(CC(=O)Nc1c(F)cccc1F)C(=O)c1cc(S(=O)(=O)N2CCOCC2)ccc1N1CCCC1 | 4.4 | 3.5 | . | 20.5 | -5.0 | 39.6* | 32.2*
O=C(Nc1ccc(F)cc1)C1CCC(CNc2c(N3CCCCC3)c(=O)c2=O)CC1 (stereo not given) | -15.8 | -6.6 | -10.0 | -0.8 | -3.3 | 38.3* | 16.2
Cc1ccc(OCC(O)CN2C(=O)NC(C)(C)C2=O)c(C)c1 (stereo not given) | 6.3 | -15.4 | -0.9 | -5.5 | -0.9 | 0.7 | .
O=C(COC(=O)C1CCN(S(=O)(=O)c2ccc3c(c2)OCCO3)CC1)NC1CCCCC1 | -4.5 | -10.5 | . | 8.2 | 2.0 | 35.6* | 10.2
O=C(CCCN1C(=O)/C(=C/c2ccccc2Cl)SC1=S)NNC(=O)c1ccncc1 | -33.1 | 2.5 | -10.9 | 16.7 | -30.6 | 48.0* | 56.5*
COc1ccc2cc(-c3cc(C(=O)O)c4ccccc4n3)ccc2c1 | 25.7 | -9.4 | 4.6 | -18.5 | 0.1 | -344.5 | -351.0
Cc1ccc(OCC(=O)NCCNC(=O)c2cnccn2)cc1 | -2.9 | -5.0 | -14.8 | -0.2 | -7.8 | -4.4 | .
CNC(=O)c1cc(Nc2nnc(-c3ccc(O)cc3)c3ccccc23)ccc1OC | -0.3 | 18.4 | -4.1 | 8.3 | -4.5 | 35.4* | 28.9*
OC1(Cc2cc(-c3ccccc3)no2)CCN(CCCc2ccccc2)CC1 | 16.1 | 36.3 | -13.3 | -0.1 | 3.8 | -11.0 | .
COC(=O)C1=C(C)N(CCCC(=O)O)C(=O)NC1c1cccc(OC)c1 (stereo not given) | 2.4 | -2.9 | . | 14.6 | -6.5 | 15.2 | .

High-throughput results deposited in PubChem by several laboratories.
